Test results reported in BindingDB's records for doi:10.1016/j.bmc.2013.02.060 (National Institute On Drug Abuse and The National Institute …, 2013).

biological target: Delta-type opioid receptor (Homo sapiens, UniProt P41143); experiment: Displacement of [3H]DADLE from human recombinant delta opioid receptor expressed in CHO cell membranes after 2 hrs by liquid scintillation counting analysis
In short: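 Human DOR stably expressed in CHO cells; washed membranes (~30 µg protein/tube) incubated with ~2 nM [3H]DADLE and 10 drug concentrations in 50 mM Tris-HCl pH 7.4 with protease inhibitors, 2 h at 25 °C. Levallorphan defined nonspecific binding.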

Sequence of Delta-type opioid receptor (P41143 whole entry): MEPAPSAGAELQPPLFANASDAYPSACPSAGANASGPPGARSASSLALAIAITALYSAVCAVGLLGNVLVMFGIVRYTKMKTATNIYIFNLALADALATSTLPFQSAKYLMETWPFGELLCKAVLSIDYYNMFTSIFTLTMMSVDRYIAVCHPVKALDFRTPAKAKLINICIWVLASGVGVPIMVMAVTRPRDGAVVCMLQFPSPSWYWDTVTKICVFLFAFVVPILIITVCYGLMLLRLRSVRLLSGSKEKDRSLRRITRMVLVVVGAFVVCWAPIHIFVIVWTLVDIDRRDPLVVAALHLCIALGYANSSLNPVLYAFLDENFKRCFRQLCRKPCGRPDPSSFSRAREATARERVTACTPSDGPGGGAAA

Compared with `CN1CC[C@@]2(CCc3ccc(F)cc3)c3cc(O)ccc3O[C@H]2C1`, `CN1CC[C@@]2(CCc3ccccc3F)c3cc(O)ccc3O[C@H]2C1` is 2.5-fold lower in Ki: 128 nM for the first, 52 nM for the second.

Going from `CN1CC[C@@]2(C)c3cc(O)ccc3O[C@H]2C1` to `CCCC[C@@]12CCN(C)C[C@@H]1Oc1ccc(O)cc12`, the Ki falls from greater than 10000 nM to 207 nM.

`Oc1ccc2c(c1)[C@]1(CCc3ccccc3)CCN(CCc3ccc(F)cc3)C[C@@H]1O2` and `Oc1ccc2c(c1)[C@]1(CCc3ccccc3)CCN(CCc3ccc(C(F)(F)F)cc3)C[C@@H]1O2` are within 1.5-fold of each other in Ki: 34 nM for the first, 26 nM for the second.

First: Oc1ccc2c(c1)[C@]1(CCc3ccccc3)CCN(CCc3cccc(C(F)(F)F)c3)C[C@@H]1O2
Second: Oc1ccc2c(c1)[C@]1(CCc3ccccc3)CCN(CCc3ccccc3C(F)(F)F)C[C@@H]1O2
The Ki of the first is 2.2-fold lower: 63 nM for the first, 136 nM for the second.

Compared with `Oc1ccc2c(c1)[C@]1(CCc3ccccc3)CCN(CC3CC3)C[C@@H]1O2`, `CN1CC[C@@]2(CCCCCc3ccccc3)c3cc(O)ccc3O[C@H]2C1` is 3.1-fold higher in Ki: 24 nM for the first, 75 nM for the second.

First: Oc1ccc2c(c1)[C@]1(CCc3ccccc3)CCN(CCCc3ccccc3)C[C@@H]1O2
Second: Oc1ccc2c(c1)[C@]1(CCc3ccccc3)CCN(CCc3ccccc3)C[C@@H]1O2
The Ki of the first is 2.8-fold higher: 111 nM for the first, 39 nM for the second. The second binds more tightly here.

In the case of `Oc1ccc2c(c1)[C@]1(CCc3ccccc3)CCN(CCc3ccccc3F)C[C@@H]1O2`, the Ki is reported as 26 nM.
